Assay results from ChEMBL document CHEMBL1133585, “Antimalarial activity of compounds interfering with Plasmodium falciparum phospholipid metabolism: comparison between mono- and bisquaternary ammonium salts” (J Med Chem, 2000).

Test system: Plasmodium falciparum
Assay: In vitro activity against Plasmodium falciparum
Assay type: functional, organism-based
Outline: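 P. falciparum cultures at 0.3-0.5% parasitemia (percentage of infected erythrocytes) exposed to drug for one parasite cycle (48 h). Some drugs were dissolved in DMSO, then diluted in culture medium (final DMSO ≤0.25%). [3H]hypoxanthine was then added for 18 h to measure viability. IC50 is 50% inhibition of parasite growth, given as the mean of at least two independent experiments in triplicate using different stock solutions.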

Structure (SMILES)	IC50
CCCCCCCCCCCCCCCC[N+](CC)(CC)CC	140 nM
CCCCCCCCCCCC[N+](C)(C)CCCCCCCCCCCCCCCC[N+](C)(C)CCCCCCCCCCCC	1800 nM
CCCCCCCC[N+](C)(C)CCO	3850 nM
CCCCCCCCCCCC[N+](C)(C)CCCCCC[N+](C)(C)CCCCCCCCCCCC	220 nM
CC[N+](CC)(CC)CCCCCCCCCCCC[N+](CC)(CC)CC	45 nM
C=CC[N+](C)(CC=C)CCCCCCCCCCCC	140 nM
C#CCC[N+](C)(C)CCCCCCCCCCCC	230 nM
C#CC[N+](C)(CC#C)CCCCCCCCCCCC	380 nM
C#CC[N+](C)(C)CCCCCCCCCCCC	360 nM
CCCCC[N+](C)(C)CC(C)O (stereo unspecified)	115000 nM
C=CC[N+](C)(C)CCCCCCCCCCCC	270 nM
CCCCCCCCCCCC[N+](C)(C)CCCCCCCCCCCC[N+](C)(C)CCCCCCCCCCCC	180 nM
CCCCCCCCCCCCCCCC[N+]1(C)CCCC1	420 nM
CCCCCC[N+](CC)(CC)CC	9700 nM
CCCCCCCCCCCCCC[N+]1(C)CCCC1	270 nM
CCCCCC[N+]1(C)CCCC1	26000 nM
CC[N+](CC)(CC)CCCCCC[N+](CC)(CC)CCCCCC[N+](CC)(CC)CC	800000 nM
CCCCCCCCCCCC[N+](C)(C)C(C)C(O)c1ccccc1 (stereo unspecified)	670 nM

Structure (SMILES)	IC50
CCCCCCCC[N+](C)(C)C	5000 nM
CC[N+](CC)(CC)CCCCCCCCCCCCCCCCCCCCC[N+](CC)(CC)CC	0.003 nM
C[N+](C)(C)CCCCCCCCc1ccccc1	620 nM
C[N+]1(CCCCCCCCCCCC[N+]2(C)CCCC2)CCCC1	13 nM
CCCCCCCCCCCCCCCCCC[N+](CC)(CC)CC	270 nM
CCCCCCCCCCCC[N+]1(C)CCCC1	220 nM
C[N+](C)(C)CCCCCCCCCCCCCCCC[N+](C)(C)C	4 nM
C#CCC[N+](C)(C)CCCCCCCCCCCC[N+](C)(C)CCC#C	44 nM
CCCCCCCCCCCC[N+](C)(C)CCC[N+](C)(C)CCCCCCCCCCCC	10800 nM
C=CC[N+](CC)(CC)CCCCCCCCCCCC[N+](CC)(CC)CC=C	5.3 nM
CCCCCCCCCCCCCCCC[N+](C)(C)CCO	810 nM
CC[N+](CC)(CC)CCCCCCCCCCCCCCCC[N+](CC)(CC)CC	1.6 nM
CC[N+](CC)(CC)CCCCCCCC[N+](CC)(CC)CC	540 nM
CC[N+](CC)(CCO)CCCCCCCCCCCCCCCC[N+](CC)(CC)CCO	4.9 nM
C[N+]1(CCCCCCCCCCCCCCCC[N+]2(C)CCCC2)CCCC1	0.64 nM
C#CC[N+](C)(C)CCCCCCCCCCCC[N+](C)(C)CC#C	7.6 nM
CCCCCCCCCCCC[N+](C)(C)CC(C)O (stereo unspecified)	430 nM
C[N+]1(CCCCCCCCCCCCCC[N+]2(C)CCCC2)CCCC1	1.1 nM
